Measured values taken from ChEMBL document CHEMBL1121364, “Nucleoside conjugates as potential antitumor agents. 3. Synthesis and antitumor activity of 1-(beta-D-arabinofuranosyl)cytosine conjugates of corticosteroids” (1980).

Key:
[1] = system: L1210; assay: Antitumor activity in the mice with intraperitoneal implanted L1210 lymphoid leukemia at the dose 50 mg/kg/day x 5 was determined as percentage increase in the life span as compared with control tumor bearers; type: functional; conditions: Mus musculus, L1210, ip
Outline: (§1)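 C3D2F1/J female mice (C3H/HeJ female × DBA/2J male), groups of six to eight, average weight 25 g. Inoculated ip with 1 × 10^6 L1210 ascites cells taken from DBA/2Ha donor mice bearing 3-5 day old tumors. Compounds were dissolved in 0.154 N NaOH, neutralized with 0.154 N HCl (final 0.9% NaCl), and given ip daily for 5 days from 24 h post-implant. Median survival T/C; ILS = (T/C − 1) × 100; 30-day survivors counted.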

[2] = system: L1210; assay: Antitumor activity in mice with intraperitoneal implanted L1210 lymphoid leukemia at the dose 75 mg/kg/day x 5 was determined as weight change (g/mouse) on 8th day; type: functional
Outline: (§2)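 C3D2F1/J female mice (C3H/HeJ × DBA/2J), groups of six to eight, average 25 g, inoculated ip with 1 × 10^6 L1210 ascites cells taken from DBA/2Ha donor mice carrying 3-5 day tumors. Compound dissolved in 0.154 N NaOH, then neutralized with 0.154 N HCl to give 0.9% NaCl. Given ip daily for 5 consecutive days starting 24 h after implantation. Body weight change per mouse recorded on day 8.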

[3] = system: L1210; assay: Antitumor activity in the mice with intraperitoneal implanted L1210 lymphoid leukemia at the dose of 100 mg/kg/day x 5 was determined as mean survival of treated group compared to untreated; 7/11; type: functional, Mus musculus; outline: as §1
[4] = system: L1210; assay: Antitumor activity in the mice with intraperitoneal implanted L1210 lymphoid leukemia at the dose 25 mg/kg/day x 5 was determined as percentage increase in the life span as compared with control tumor bearers; type: functional; conditions: Mus musculus, L1210, ip
Outline: (§3)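 Female C3D2F1/J mice (C3H/HeJ × DBA/2J), groups of six to eight, average weight 25 g. Each mouse got 1 × 10^6 L1210 ascites cells ip, taken from DBA/2Ha donor mice bearing 3-5 day tumors. Compound was dissolved in 0.154 N NaOH and neutralized with 0.154 N HCl (final 0.9% NaCl). Dosed ip daily ×5, starting 24 h after implant. Recorded body weight change on day 8, survival range, median survival and 30-day survivors. ILS = (T/C − 1) × 100.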

[5] = system: L1210; assay: Antitumor activity in the mice with intraperitoneal implanted L1210 lymphoid leukemia at the dose 25 mg/kg/day x 5 was determined as Survival time in days; Range is 12-18 days; type: functional, Mus musculus; outline: as §3
[6] = system: L1210; assay: Antitumor activity in the mice with intraperitoneal implanted L1210 lymphoid leukemia at the dose 75 mg/kg/day x 5 was determined as percentage increase in the life span as compared with control tumor bearers; type: functional; conditions: Mus musculus, L1210, ip; outline: as §1
[7] = system: L1210; assay: Antitumor activity in the mice with intraperitoneal implanted L1210 lymphoid leukemia at the dose of 25 mg/kg/day x 5 was determined as mean survival of treated group compared to untreated; 14/8.5; type: functional, Mus musculus; outline: as §1
[8] = system: L1210; assay: Antitumor activity in the mice with intraperitoneal implanted L1210 lymphoid leukemia at the dose 75 mg/kg/day x 5 was determined as Survival time in days; Range is 14-18 days; type: functional, Mus musculus; outline: as §1
[9] = system: L1210; assay: Antitumor activity in the mice with intraperitoneal implanted L1210 lymphoid leukemia at the dose 100 mg/kg/day x 5 was determined as percentage increase in the life span as compared with control tumor bearers; type: functional; conditions: Mus musculus, L1210, ip; outline: as §3
[10] = system: L1210; assay: Antitumor activity in mice with intraperitoneal implanted L1210 lymphoid leukemia at the dose 25 mg/kg/day x 5 was determined as weight change (g/mouse) on 8th day; type: functional; outline: as §2
[11] = system: L1210; assay: In Vitro evaluation for the antiproliferative activity by observing the growth inhibition of L1210 lymphoid leukemia cells in culture at 72 hour; type: functional, Mus musculus
Outline: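 Growth of L1210 lymphoid leukemia cells in culture measured by Trypan blue exclusion of viable cells after 72 h of drug exposure. ED50 is the concentration giving 50% growth inhibition. In some runs the compound was first preincubated in medium at 37 °C for 24 or 48 h before the assay.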

[12] = system: L1210; assay: Antitumor activity in the mice with intraperitoneal implanted L1210 lymphoid leukemia at the dose 50 mg/kg/day x 5 was determined and number of animals survived on 30 th day were reported; 0/8; type: functional, Mus musculus; outline: as §3
[13] = system: L1210; assay: Antitumor activity in the mice with intraperitoneal implanted L1210 lymphoid leukemia at the dose of 50 mg/kg/day x 5 was determined as mean survival of treated group compared to untreated; 16/9.5; type: functional, Mus musculus; outline: as §1
[14] = system: L1210; assay: Antitumor activity in the mice with intraperitoneal implanted L1210 lymphoid leukemia at the dose of 75 mg/kg/day x 5 was determined as mean survival of treated group compared to untreated; 17.5/9.5; type: functional, Mus musculus
[15] = system: L1210; assay: Antitumor activity in the mice with intraperitoneal implanted L1210 lymphoid leukemia at the dose 100 mg/kg/day x 5 was determined as Survival time in days; Range is 7-8 days; type: functional, Mus musculus; outline: as §3
[16] = system: L1210; assay: Antitumor activity in mice with intraperitoneal implanted L1210 lymphoid leukemia at the dose 50 mg/kg/day x 5 was determined as weight change (g/mouse) on 8th day; type: functional; outline: as §2
[17] = system: L1210; assay: Antitumor activity in the mice with intraperitoneal implanted L1210 lymphoid leukemia at the dose 75 mg/kg/day x 5 was determined and number of animals survived on 30 th day were reported; 0/8; type: functional, Mus musculus; outline: as §1
[18] = system: L1210; assay: Antitumor activity in the mice with intraperitoneal implanted L1210 lymphoid leukemia at the dose 100 mg/kg/day x 5 was determined and number of animals survived on 30 th day were reported; 0/6; type: functional, Mus musculus; outline: as §3
[19] = system: L1210; assay: Antitumor activity in the mice with intraperitoneal implanted L1210 lymphoid leukemia at the dose 25 mg/kg/day x 5 was determined and number of animals survived on 30 th day were reported; 0/8; type: functional, Mus musculus; outline: as §3
[20] = system: L1210; assay: Antitumor activity in the mice with intraperitoneal implanted L1210 lymphoid leukemia at the dose 50 mg/kg/day x 5 was determined as Survival time in days; Range is 14-17 days; type: functional, Mus musculus; outline: as §3

`C[C@]12CCC(=O)C=C1CC[C@H]1[C@@H]3CC[C@](O)(C(=O)COP(=O)(O)OC[C@H]4O[C@@H](n5ccc(N)nc5=O)[C@@H](O)[C@@H]4O)[C@@]3(C)C[C@H](O)[C@@]12F` gave an ILS at 50 mg/kg/day [1] of 68%, a Weight change [2] of 0.52 g mouse-1 and a T/C [3] of 7. It also gave an ILS at 25 mg/kg/day [4] of 65%, a Survival time [5] of 12 days and an ILS at 75 mg/kg/day [6] of 84%. It also gave a T/C [7] of 14, a Survival time [8] of 14 days and an ILS at 100 mg/kg/day [9] of -36%. The Weight change [10] was -1.09 g mouse-1, the “ED 50” value [11] was 0.08 µM and the Survivors [12] was 0. For the same compound, the T/C [13] was 16, the Survival time [14] was 17.5 days and the Survival time [15] was 7 days. It also gave a Weight change [16] of 0.39 g mouse-1, a Survivors [17] of 0 and a Survivors [18] of 0. For the same compound, the Survivors [19] was 0 and the Survival time [20] was 14 days.
